In ChEMBL document CHEMBL3102846 (Eur J Med Chem, 2014):
pEC50: −log10 of the molar value. Active and inactive are the calls of the source. The rule behind the calls is not given here.

How the values were obtained:
[1] = Inhibition of Wnt3A/beta-catenin signaling-mediated Tcf4 transcriptional activity in human U2OS cells at 10 uM after 24 hrs by FOPglow reporter gene assay; format: cell-based
Procedure, shortened: (§1)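 U2OS cells (1.0×10^5/well, 90–95% confluent) were co-transfected with TOPglow or FOPglow (0.3 µg) plus pCMV Renilla. At 20 h they were treated for 24 h with Wnt-3A conditioned medium and analogs. Firefly luciferase was normalized to Renilla and expressed as % of DMSO-treated samples; mean ± S.E.M of three independent experiments.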

[2] = Inhibition of Wnt3A/beta-catenin signaling-mediated Tcf4 transcriptional activity in human U2OS cells at 20 uM after 24 hrs by FOPglow reporter gene assay; format: cell-based; procedure, shortened: as §1
[3] = Inhibition of Wnt3A/beta-catenin signaling in HEK293 cells at 20 uM after 24 hrs by firefly/renilla dual luciferase reporter gene assay relative to vehicle-treated control; format: cell-based; parameters: scale not given: the % may be the effect or the level left; conditions: Homo sapiens
Procedure, shortened: (§2)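 HEK293T cells were co-transfected with TOPglow (or FOPglow) plus pCMV Renilla. At 20 h they were reseeded at 18×10^3/well and treated for 24 h with Wnt-3A conditioned medium (from L-Wnt-3A cells) plus analogs (0.01–20 µM; DMSO ≤0.1%). Firefly/Renilla dual-luciferase ratios were expressed as % of DMSO under Wnt-3A. EC50 was taken from sigmoidal concentration–response fits; three independent experiments.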

[4] = Inhibition of Wnt3A/beta-catenin signaling in HEK293 cells at 5 uM after 24 hrs by firefly/renilla dual luciferase reporter gene assay relative to vehicle-treated control; format: cell-based; parameters: scale not given: the % may be the effect or the level left; conditions: Homo sapiens; procedure, shortened: as §2
[5] = Inhibition of Wnt3A/beta-catenin signaling in HEK293 cells at 10 uM after 24 hrs by firefly/renilla dual luciferase reporter gene assay relative to vehicle-treated control; format: cell-based; parameters: scale not given: the % may be the effect or the level left; conditions: Homo sapiens; procedure, shortened: as §2
U2OS [6] = assay: Antiinvasive activity in human U2OS cells at 5 uM after 24 hrs by matrigel assay; format: functional
Procedure, shortened: (§3)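 U2OS osteosarcoma cells were pretreated with analogs for 24 h, and viability was confirmed by trypan blue. Cells were then seeded at 1.5×10^5 in serum-free medium onto inserts precoated with 30 µg Matrigel (8 µm pore), with McCoy's 5A plus 15% FBS below as chemoattractant. After 48 h of invasion, cells were fixed in 70% ethanol, stained with 0.2% crystal violet, and counted in ten random fields at 200×. Values are % of DMSO control; n=3.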

[7] = Inhibition of Wnt3A/beta-catenin signaling-mediated Tcf4 transcriptional activity in human HEK293T cells at dual luciferase reporter gene assay EC50 after 24 hrs by FOPglow reporter gene assay; parameters: scale not given: the % may be the effect or the level left
[8] = Inhibition of Wnt3A/beta-catenin signaling in HEK293 cells after 24 hrs by firefly/renilla dual luciferase reporter gene assay; format: cell-based; conditions: Homo sapiens, HEK293, 24 h; procedure, shortened: as §2
[9] = Inhibition of Wnt3A/beta-catenin signaling in HEK293 cells at 1 uM after 24 hrs by firefly/renilla dual luciferase reporter gene assay relative to vehicle-treated control; format: cell-based; parameters: scale not given: the % may be the effect or the level left; conditions: Homo sapiens; procedure, shortened: as §2
[10] = Inhibition of Wnt3A/beta-catenin signaling in human U2OS cells assessed as reduction in nuclear beta-catenin accumulation at 5 uM after 24 hrs by Western blot analysis; format: cell-based
Procedure, shortened: (§4)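 U2OS cells were pretreated with analogs for 24 h, and cytoplasmic and nuclear fractions were prepared for β-catenin immunoblotting. α-Tubulin (cytoplasmic) and lamin A/C (nuclear) were loading references. Bands were quantified by densitometry and expressed as % of DMSO-treated cells, with at least triplicate experiments.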

[11] = Inhibition of Wnt3A/beta-catenin signaling in human U2OS cells assessed as effect on cytoplasmic beta-catenin level at 5 uM after 24 hrs by Western blot analysis; format: cell-based; procedure, shortened: as §4
[12] = Inhibition of Wnt3A/beta-catenin signaling-mediated Tcf4 transcriptional activity in human U2OS cells at 1 uM after 24 hrs by FOPglow reporter gene assay; format: cell-based; procedure, shortened: as §1
U2OS [13] = assay: Antiinvasive activity in human U2OS cells at 1 uM after 24 hrs by matrigel assay; format: functional; procedure, shortened: as §3
U2OS [14] = assay: Downregulation of MMP9 protein expression in human U2OS cells at 1 to 5 uM after 24 hrs by Western blot analysis; format: functional, cell-based
Procedure, shortened: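 U2OS cells were exposed to analogs or DMSO vehicle for 24 h, then total protein was collected and MMP-9 immunoblotted. Blots were repeated at least in triplicate.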

[15] = Inhibition of Wnt3A/beta-catenin signaling in HEK293 cells after 24 hrs by firefly/renilla dual luciferase reporter gene assay relative to curcumin; format: cell-based; conditions: Homo sapiens
Procedure, shortened: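 EC50s came from the HEK293T TOPglow/Renilla dual-luciferase assay with Wnt-3A conditioned medium and 24 h compound exposure (0.01–20 µM), using sigmoidal fits; three independent experiments.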

[16] = Inhibition of Wnt3A/beta-catenin signaling-mediated Tcf4 transcriptional activity in human U2OS cells at 5 uM after 24 hrs by FOPglow reporter gene assay; format: cell-based; procedure, shortened: as §1
HEK293T (human) = assay: Cytotoxicity against human HEK293T cells at dual luciferase reporter gene assay EC50 after 24 hrs by MTS assay

Compound | inhibition [1] [%] | inhibition [2] [%] | activity [3] [%] | activity [4] [%] | activity [5] [%] | Activity (U2OS [6]) [%] | activity [7] [%] | pEC50 [8] | activity [9] [%] | inhibition [10] | inhibition [11] | inhibition [12] [%] | Activity (U2OS [13]) [%] | activity (U2OS [14]) | fold change (FC) [15] | inhibition [16] [%] | Activity (HEK293T (human)) [%]
COc1cc(/C=C/C(=O)CC(=O)/C=C/c2ccc(O)c(OC)c2)ccc1O [CURCUMIN] | 27.1 | 59.4 | 62.8 | 98.2 | 82.5 | 29 | 89.3 | 4.68 | 99.4 | – | – | – | – | – | – | – | –
O=C(/C=C/c1ccc(O)cc1)/C=C/c1ccc(O)cc1 | – | – | 37.8 | 51.3 | 52 | 76.2 | 100 | 5.49 | 62.3 | Active | inactive | 25.7 | 34.8 | Active | 6.5 | – | –
COc1ccc(/C=C/C(=O)/C=C/c2ccc(OC)c(O)c2)cc1O | – | – | – | 38.8 | 34.4 | – | 105 | 5.74 | 82.5 | inactive | inactive | – | – | – | 11.2 | 49.4 | 86.6
O=C1/C(=C/c2ccc(O)cc2)CC/C1=C\c1ccc(O)cc1 | – | – | 8 | 28.3 | 19.6 | 72.8 | 101 | 6.40 | 34.3 | Active | inactive | 25.7 | 34.8 | Active | 50.5 | – | 81.4
COc1ccc(/C=C2\CCC/C(=C\c3ccc(OC)c(O)c3)C2=O)cc1O | – | – | 21.4 | 27.7 | 24.7 | 81.6 | 93.8 | 6.52 | 37.3 | Active | inactive | 25.7 | 34.8 | Active | 59.7 | – | 91.6
